This note sets out measurements from the M2OR odorant receptor database.

Residue numbers refer to the chain shown, from its start.

Common to all, as to conditions: stereoisomer not certain
Assay [1] concerns the target T1, OR2J2 (Homo sapiens) (UniProt O76002).
T1 sequence (whole entry): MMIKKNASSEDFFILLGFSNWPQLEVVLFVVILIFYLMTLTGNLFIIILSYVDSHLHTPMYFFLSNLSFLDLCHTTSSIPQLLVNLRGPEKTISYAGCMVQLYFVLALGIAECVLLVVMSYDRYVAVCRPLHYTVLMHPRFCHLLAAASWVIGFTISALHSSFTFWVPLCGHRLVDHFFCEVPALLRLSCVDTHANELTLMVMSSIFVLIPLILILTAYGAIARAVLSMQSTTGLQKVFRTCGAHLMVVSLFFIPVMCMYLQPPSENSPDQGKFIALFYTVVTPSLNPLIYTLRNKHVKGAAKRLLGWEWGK
The gist of the method: (§1)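 Whether a receptor–molecule pair is responsive (active) rests on the original authors' judgment that its measured signal was statistically different from baseline. Pairs without that judgment are non-responsive (inactive). Sources used varied assay methods, commonly transient luciferase assays in mammalian cell lines.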

Assay [2] concerns T2, OR2H2.
T2 sequence (whole entry): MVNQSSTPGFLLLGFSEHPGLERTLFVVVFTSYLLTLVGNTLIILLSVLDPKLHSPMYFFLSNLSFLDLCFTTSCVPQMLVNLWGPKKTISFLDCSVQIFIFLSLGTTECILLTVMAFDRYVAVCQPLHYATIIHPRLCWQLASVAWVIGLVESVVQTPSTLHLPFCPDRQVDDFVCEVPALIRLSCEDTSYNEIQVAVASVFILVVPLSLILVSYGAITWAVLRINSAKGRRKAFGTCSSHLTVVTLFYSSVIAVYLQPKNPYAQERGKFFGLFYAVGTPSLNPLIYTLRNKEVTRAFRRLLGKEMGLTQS
The gist of the method:
as §1

In assay [3] the target is T3, OR2J1 (Homo sapiens) (UniProt Q9GZK6).
T3 sequence (whole entry): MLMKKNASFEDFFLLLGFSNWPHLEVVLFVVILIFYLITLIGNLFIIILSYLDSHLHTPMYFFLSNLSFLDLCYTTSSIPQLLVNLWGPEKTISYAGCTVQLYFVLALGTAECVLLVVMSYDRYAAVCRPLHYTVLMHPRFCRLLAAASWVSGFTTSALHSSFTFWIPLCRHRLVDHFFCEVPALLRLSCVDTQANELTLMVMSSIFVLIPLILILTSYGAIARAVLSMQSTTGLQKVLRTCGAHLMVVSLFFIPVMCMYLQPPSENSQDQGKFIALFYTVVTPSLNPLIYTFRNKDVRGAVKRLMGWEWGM
Summed up: as §1

Assay [4] deals with T4, OR2J1 L14I V182A.
T4 sequence (whole entry): T3 sequence (whole entry) with L14I, V182A
The gist of the method:
as §1

Assay [5] concerns T5, OR2J2.
T5 sequence (whole entry): T1 sequence (whole entry) with H74Y, A111T, A146V, A218T
Summed up:
as §1

In assay [6] the target is T6, OR2J3 (Homo sapiens) (UniProt O76001).
T6 sequence (whole entry): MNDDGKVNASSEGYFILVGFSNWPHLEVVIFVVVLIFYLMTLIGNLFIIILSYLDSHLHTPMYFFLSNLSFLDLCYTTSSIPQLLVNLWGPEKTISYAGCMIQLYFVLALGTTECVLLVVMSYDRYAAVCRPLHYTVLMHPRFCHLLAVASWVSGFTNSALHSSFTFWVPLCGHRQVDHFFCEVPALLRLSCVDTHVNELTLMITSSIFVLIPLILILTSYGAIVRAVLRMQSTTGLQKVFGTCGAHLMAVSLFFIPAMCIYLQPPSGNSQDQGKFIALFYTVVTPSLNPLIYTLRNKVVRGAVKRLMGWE
The gist of the method:
as §1

The subject of assay [7] is T7, OR2J3.
T7 sequence (whole entry): T6 sequence (whole entry) with V228I, I261M
The gist of the method:
as §1

In assay [8] the target is T8, OR2K2 (Homo sapiens) (UniProt Q8NGT1).
T8 sequence (whole entry): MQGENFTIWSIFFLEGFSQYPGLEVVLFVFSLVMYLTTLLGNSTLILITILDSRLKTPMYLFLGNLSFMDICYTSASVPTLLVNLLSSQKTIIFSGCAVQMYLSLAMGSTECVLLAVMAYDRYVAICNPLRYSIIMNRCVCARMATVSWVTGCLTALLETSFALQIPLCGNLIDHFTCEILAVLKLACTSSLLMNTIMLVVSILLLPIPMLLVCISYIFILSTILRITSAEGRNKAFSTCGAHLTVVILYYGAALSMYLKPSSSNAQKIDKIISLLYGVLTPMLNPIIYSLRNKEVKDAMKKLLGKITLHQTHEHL
The gist of the method: as §1

The target of assay [9] is T9, OR2L13 (Homo sapiens) (UniProt Q8N349).
T9 sequence (whole entry): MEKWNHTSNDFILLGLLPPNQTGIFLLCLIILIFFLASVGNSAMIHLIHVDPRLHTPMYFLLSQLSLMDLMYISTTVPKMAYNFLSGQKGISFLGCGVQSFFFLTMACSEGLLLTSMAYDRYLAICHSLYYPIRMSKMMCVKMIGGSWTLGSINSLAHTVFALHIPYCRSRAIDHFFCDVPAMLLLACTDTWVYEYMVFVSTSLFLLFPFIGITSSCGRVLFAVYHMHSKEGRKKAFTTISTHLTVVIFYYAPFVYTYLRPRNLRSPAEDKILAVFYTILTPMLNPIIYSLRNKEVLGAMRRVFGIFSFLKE
Summed up:
as §1

For assay [10], the target named is T10, OR2L2 (Homo sapiens) (UniProt Q8NH16).
T10 sequence (whole entry): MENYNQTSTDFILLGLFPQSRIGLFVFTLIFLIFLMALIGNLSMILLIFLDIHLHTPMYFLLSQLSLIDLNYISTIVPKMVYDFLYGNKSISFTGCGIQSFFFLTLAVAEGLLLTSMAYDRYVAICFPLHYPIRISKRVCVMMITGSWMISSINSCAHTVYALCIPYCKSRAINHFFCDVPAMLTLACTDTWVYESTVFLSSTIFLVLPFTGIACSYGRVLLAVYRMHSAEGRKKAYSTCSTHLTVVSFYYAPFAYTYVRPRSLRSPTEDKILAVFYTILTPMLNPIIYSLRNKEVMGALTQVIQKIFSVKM
The gist of the method:
as §1

In assay [11] the target is T11, OR2L3 (Homo sapiens) (UniProt Q8NG85).
T11 sequence (whole entry): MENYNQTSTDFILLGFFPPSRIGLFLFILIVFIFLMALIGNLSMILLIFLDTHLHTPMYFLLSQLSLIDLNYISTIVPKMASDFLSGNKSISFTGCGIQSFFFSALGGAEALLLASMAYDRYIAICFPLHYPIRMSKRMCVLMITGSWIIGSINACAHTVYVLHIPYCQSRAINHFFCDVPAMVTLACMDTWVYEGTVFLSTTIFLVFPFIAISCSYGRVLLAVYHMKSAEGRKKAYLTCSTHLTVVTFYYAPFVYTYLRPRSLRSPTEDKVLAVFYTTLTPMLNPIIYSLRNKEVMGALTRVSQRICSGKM
The gist of the method: as §1

The target of assay [12] is T12, OR2L5 (Homo sapiens) (UniProt Q8NG80).
T12 sequence (whole entry): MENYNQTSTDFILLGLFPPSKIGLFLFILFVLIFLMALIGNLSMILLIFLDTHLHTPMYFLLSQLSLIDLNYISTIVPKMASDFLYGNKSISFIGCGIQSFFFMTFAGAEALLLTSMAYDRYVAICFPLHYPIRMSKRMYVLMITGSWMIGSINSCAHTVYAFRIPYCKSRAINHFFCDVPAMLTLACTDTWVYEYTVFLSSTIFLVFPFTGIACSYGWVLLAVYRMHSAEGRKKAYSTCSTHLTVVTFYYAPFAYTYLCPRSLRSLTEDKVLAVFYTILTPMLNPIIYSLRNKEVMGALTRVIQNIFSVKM
Summed up:
as §1

Assay [13] addresses T13, OR2L8 (Homo sapiens) (UniProt Q8NGY9).
T13 sequence (whole entry): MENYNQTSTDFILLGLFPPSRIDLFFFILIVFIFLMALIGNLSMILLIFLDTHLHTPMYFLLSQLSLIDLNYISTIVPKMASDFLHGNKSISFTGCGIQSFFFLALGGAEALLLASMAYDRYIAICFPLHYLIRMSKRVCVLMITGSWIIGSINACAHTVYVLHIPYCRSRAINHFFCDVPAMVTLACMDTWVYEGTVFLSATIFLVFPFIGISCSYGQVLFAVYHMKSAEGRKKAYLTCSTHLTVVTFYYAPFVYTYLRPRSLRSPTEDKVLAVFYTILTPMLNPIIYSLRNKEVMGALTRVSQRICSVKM
The gist of the method: as §1

The target in assay [14] is T14, OR2M2 (Homo sapiens) (UniProt Q96R28).
T14 sequence (whole entry): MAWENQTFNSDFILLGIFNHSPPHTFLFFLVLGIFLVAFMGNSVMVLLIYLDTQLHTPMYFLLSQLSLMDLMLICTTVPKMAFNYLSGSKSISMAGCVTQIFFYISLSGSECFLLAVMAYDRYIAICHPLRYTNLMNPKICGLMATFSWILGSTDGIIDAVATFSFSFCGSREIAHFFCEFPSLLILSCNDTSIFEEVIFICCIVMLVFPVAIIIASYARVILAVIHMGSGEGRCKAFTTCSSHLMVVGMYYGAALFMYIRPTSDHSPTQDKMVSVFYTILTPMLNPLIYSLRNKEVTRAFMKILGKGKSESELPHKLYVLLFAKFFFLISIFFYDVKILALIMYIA
The gist of the method:
as §1

For assay [15], the target named is T15, OR2M3 (Homo sapiens) (UniProt Q8NG83).
T15 sequence (whole entry): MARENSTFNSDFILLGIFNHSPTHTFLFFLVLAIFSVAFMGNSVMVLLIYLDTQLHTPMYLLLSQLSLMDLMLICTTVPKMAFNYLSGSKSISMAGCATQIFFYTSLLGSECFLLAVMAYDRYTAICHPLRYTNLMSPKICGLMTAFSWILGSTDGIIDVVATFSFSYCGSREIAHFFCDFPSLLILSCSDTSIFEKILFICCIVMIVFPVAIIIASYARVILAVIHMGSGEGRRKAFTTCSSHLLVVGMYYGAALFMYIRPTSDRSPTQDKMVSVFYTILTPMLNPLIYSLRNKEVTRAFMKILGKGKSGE
The gist of the method:
as §1

In assay [16] the test system is OR2M3 A216T. The gist of the method: as §1
OR2M3 A216T, sequence (as listed by the source, stated change not applied): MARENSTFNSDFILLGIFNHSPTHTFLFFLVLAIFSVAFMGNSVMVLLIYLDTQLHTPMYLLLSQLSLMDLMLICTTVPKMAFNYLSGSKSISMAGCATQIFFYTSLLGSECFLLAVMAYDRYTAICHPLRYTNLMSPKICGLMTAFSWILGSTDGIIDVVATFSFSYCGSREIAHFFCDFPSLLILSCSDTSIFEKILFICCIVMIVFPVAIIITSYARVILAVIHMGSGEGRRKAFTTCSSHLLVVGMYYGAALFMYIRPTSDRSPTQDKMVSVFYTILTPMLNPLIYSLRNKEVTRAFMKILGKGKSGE
Assay [17] relates to OR2M3 A33G M144T. Summed up:
as §1

The subject of assay [18] is OR2M3 A33G. The gist of the method:
as §1
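Also: active if original authors judged signal statistically different from baseline.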

OR2M3 A33G, sequence (as listed by the source, stated change not applied): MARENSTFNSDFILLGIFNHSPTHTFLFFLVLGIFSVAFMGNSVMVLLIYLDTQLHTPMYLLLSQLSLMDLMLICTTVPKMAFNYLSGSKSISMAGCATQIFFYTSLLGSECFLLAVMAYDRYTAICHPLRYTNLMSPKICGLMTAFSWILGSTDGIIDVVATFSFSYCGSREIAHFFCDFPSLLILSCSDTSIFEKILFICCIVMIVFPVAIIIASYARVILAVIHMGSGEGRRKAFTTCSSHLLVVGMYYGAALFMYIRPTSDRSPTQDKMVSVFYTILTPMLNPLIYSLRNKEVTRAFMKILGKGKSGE

`CCC(C(=O)O)c1ccccc1` (stereo not drawn): in assay [1], the “odorant receptor agonist call” value was “inactive”.

`CCCCCCCCC(=O)O`: the “odorant receptor agonist call” value in [1] was “inactive”.

In the case of `CCCC(S)CCOC(C)=O` (stereo not drawn), the “odorant receptor agonist call” value in assay [2], in assay [3], in assay [4], in [5], in assay [6] and in [7] was “inactive” each time. The “odorant receptor agonist call” value in [8], in [9], in assay [10], in assay [11], in assay [12] and in assay [13] was “inactive” each time. The “odorant receptor agonist call” value in assay [14] and in [15] was “inactive” throughout.

Regarding `CCCCCCCCCS`, the “odorant receptor agonist call” value in assay [1] was “inactive”.

On to `CCCCCC(=O)C(C)C(C)=O` (stereo not drawn), for which the “odorant receptor agonist call” value in assay [3], in [1], in assay [6], in [8], in assay [9] and in assay [10] was “inactive” each time. For the same molecule, the “odorant receptor agonist call” value in [11], in assay [12], in assay [13], in [14] and in assay [15] was “inactive” throughout.

As to `CCC1OC(C)=C(O)C1=O` (stereo not drawn), the “odorant receptor agonist call” value in assay [2], in [3], in assay [4], in [5], in assay [6] and in assay [7] was “inactive” each time. Further, the “odorant receptor agonist call” value in assay [8], in assay [9], in [10], in [11], in [12] and in assay [13] was “inactive” each time. In addition, the “odorant receptor agonist call” value in assay [14] and in [15] was “inactive” each time.

Consider `CCC(=O)C(=O)CC`, for which the “odorant receptor agonist call” value in assay [1] is “inactive”.

With `CCC(S)C(C)CO` (stereo not drawn), the “odorant receptor agonist call” value in assay [3], in assay [1], in assay [6], in assay [8], in assay [9] and in [10] was “inactive” each time. For the same molecule, the “odorant receptor agonist call” value in assay [11], in [12], in [13], in assay [14] and in [17] was “inactive” each time. In addition, the “odorant receptor agonist call” value in assay [15], in assay [16] and in assay [18] was “active” in each case.

As for `CCCCCC(=O)CC`, the “odorant receptor agonist call” value in [1] was “inactive”.

`Cc1cnc(C)c(C)n1`: the “odorant receptor agonist call” value in assay [2], in [3], in [4], in [5], in assay [6] and in [7] was “inactive” throughout. In addition, the “odorant receptor agonist call” value in assay [8], in assay [9], in assay [10], in [11], in assay [12] and in [13] was “inactive” in each case. Further, the “odorant receptor agonist call” value in assay [14] and in assay [15] was “inactive” each time.

Take `CCCCCC(S)C(C)CO` (stereo not drawn): the “odorant receptor agonist call” value in [3], in assay [1], in [6], in assay [8], in assay [9] and in assay [10] was “inactive” throughout. Further, the “odorant receptor agonist call” value in [11], in assay [12], in [13], in assay [14] and in assay [15] was “inactive” throughout.

Consider `CC12CCC(CC1=O)C2(C)C` (stereo not drawn), for which the “odorant receptor agonist call” value in [1] was “inactive”.

In the case of `CC1=NC(C)C(C)S1` (stereo not drawn), the “odorant receptor agonist call” value in [2], in [3], in assay [4], in [5], in assay [6] and in [7] was “inactive” each time. Moreover, the “odorant receptor agonist call” value in assay [8], in [9], in assay [10], in [11], in assay [12] and in assay [13] was “inactive” each time. Moreover, the “odorant receptor agonist call” value in [14] and in [15] was “inactive” throughout.
